This is an account of results in ChEMBL document CHEMBL4371033, “Highly Potent and Selective Plasmin Inhibitors Based on the Sunflower Trypsin Inhibitor-1 Scaffold Attenuate Fibrinolysis in Plasma” (J Med Chem, 2019).

Residues, ends and D or L forms follow the SMILES beside them.

Experiment [1] has as its target Plasminogen (Homo sapiens, UniProt P00747). Put plainly: Inhibition of plasmin in human plasma assessed as reduction in tPA and thrombin-induced fibrinolysis at 400 nM by fibrin light scattering analysis relative to control. It is filed as cell-free. The method in brief: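 Pooled citrated human plasma with inhibitor in Tris-HCl pH 7.4, 150 mM NaCl, 30 mM CaCl2, plasma 1:5 final. Clotting and lysis started with tPA (1.5 nM) and thrombin (2.5 nM). Fibrin formation and lysis followed by light scattering at 405 nm over 1 h. Mean of three independent experiments, each with 12 technical replicates.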

In experiment [2] the target is T1, Suppressor of tumorigenicity 14 protein (Homo sapiens, UniProt Q9Y5Y6).
T1 sequence (Q9Y5Y6 whole entry): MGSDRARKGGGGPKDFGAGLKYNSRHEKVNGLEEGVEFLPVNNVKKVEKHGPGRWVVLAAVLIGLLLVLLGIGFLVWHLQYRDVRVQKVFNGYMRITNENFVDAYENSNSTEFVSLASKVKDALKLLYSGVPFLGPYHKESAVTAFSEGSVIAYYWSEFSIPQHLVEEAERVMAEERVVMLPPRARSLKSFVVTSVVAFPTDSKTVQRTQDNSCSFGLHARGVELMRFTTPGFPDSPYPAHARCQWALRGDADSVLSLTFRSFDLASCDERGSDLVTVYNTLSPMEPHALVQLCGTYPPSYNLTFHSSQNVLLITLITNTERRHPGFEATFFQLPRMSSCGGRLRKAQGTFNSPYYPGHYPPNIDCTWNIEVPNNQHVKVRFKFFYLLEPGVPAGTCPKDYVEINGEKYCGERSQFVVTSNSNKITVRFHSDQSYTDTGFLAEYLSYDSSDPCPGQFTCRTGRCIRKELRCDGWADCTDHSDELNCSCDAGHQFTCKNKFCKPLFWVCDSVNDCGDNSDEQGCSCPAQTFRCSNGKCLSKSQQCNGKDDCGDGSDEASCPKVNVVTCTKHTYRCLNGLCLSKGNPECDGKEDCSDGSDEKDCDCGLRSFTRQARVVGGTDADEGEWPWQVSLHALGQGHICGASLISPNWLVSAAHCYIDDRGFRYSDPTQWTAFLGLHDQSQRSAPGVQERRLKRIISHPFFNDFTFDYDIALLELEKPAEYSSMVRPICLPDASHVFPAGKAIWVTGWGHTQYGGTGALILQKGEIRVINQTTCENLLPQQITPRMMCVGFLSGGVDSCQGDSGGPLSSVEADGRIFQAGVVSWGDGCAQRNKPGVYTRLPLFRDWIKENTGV
Put plainly: Inhibition of matriptase (unknown origin) using Boc-QAR-MCA as substrate after 30 mins relative to untreated control.

Chain of Plasminogen (P00747 97-580 limits assumed): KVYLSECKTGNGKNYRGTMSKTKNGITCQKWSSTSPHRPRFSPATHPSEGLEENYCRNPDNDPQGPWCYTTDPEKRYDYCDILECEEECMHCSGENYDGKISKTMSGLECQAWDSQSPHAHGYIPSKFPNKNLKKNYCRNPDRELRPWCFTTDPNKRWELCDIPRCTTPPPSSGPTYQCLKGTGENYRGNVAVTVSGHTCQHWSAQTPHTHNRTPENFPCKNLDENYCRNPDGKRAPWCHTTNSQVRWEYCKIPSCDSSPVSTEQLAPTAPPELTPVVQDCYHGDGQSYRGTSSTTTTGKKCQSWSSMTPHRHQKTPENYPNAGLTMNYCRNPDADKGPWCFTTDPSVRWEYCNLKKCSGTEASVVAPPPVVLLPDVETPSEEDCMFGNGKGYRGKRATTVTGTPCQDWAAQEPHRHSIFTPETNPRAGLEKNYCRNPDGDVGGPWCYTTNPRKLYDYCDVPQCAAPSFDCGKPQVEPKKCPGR
Chain of Plasminogen (P00747 581-810 limits assumed): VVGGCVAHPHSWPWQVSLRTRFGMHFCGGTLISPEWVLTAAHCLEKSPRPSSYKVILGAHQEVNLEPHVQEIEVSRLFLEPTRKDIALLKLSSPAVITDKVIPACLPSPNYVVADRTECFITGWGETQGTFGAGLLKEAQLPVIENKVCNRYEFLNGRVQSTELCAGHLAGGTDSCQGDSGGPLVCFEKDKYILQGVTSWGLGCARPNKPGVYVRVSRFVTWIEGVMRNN

As to `CC[C@H](C)[C@@H]1NC(=O)[C@@H]2CCCN2C(=O)[C@@H]2CCCN2C(=O)[C@H](CCCCN)NC(=O)[C@H](CO)NC(=O)[C@H](CCCCN)NC(=O)[C@H](Cc2ccc(O)cc2)NC(=O)[C@@H]2CSSC[C@H](NC1=O)C(=O)N[C@@H](Cc1ccccc1)C(=O)N1CCC[C@H]1C(=O)N[C@@H](CC(=O)O)C(=O)NCC(=O)N[C@@H](CCCNC(=N)N)C(=O)N2` (HELM PEPTIDE1{C.F.P.D.G.R.C.Y.K.S.K.P.P.I}$PEPTIDE1,PEPTIDE1,1:R3-7:R3|PEPTIDE1,PEPTIDE1,1:R1-14:R2$$$V2.0), the inhibition (usually how much of the control response was suppressed) in experiment [1] was 100%. Also, the Ki (in general, the dissociation constant of the complex between target and ligand, obtained from inhibition or displacement) in experiment [2] is over 50 µM.
